Several values for one entry are separate records, joined by “and”; a condition that tells them apart may be missing. Identical values can stand only once. Entries after “also recorded” stand apart in the source; their conditions may differ.
How the values were obtained:
Test in all cases: Inside-out patch-clamp of CFTR currents in transfected CHO cells
WT-CFTR = WT-CFTR (Homo sapiens, UniProt P13569); type: cell-based
Outline: (§1)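 CFTR construct and GFP plasmid cotransfected into CHO cells, held at 27°C for 2–6 d. Inside-out patches at room temperature, −30 mV, NMDG-Cl solutions at pH 7.4. Channels preactivated with 25 IU PKA plus 2 mM MgATP, then test compound (max 40 µM) applied in 2 mM ATP. ATP-subtracted steady-state currents normalized to the 3 µM response in the same patch. Hill fit with base 0 and maximum 1; EC50 ± SD of fit; 3–7 patches per point.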

S263A-CFTR = S263A-CFTR (Homo sapiens, UniProt P13569, S263A); type: cell-based
Sequence of S263A-CFTR (P13569 whole entry S263A): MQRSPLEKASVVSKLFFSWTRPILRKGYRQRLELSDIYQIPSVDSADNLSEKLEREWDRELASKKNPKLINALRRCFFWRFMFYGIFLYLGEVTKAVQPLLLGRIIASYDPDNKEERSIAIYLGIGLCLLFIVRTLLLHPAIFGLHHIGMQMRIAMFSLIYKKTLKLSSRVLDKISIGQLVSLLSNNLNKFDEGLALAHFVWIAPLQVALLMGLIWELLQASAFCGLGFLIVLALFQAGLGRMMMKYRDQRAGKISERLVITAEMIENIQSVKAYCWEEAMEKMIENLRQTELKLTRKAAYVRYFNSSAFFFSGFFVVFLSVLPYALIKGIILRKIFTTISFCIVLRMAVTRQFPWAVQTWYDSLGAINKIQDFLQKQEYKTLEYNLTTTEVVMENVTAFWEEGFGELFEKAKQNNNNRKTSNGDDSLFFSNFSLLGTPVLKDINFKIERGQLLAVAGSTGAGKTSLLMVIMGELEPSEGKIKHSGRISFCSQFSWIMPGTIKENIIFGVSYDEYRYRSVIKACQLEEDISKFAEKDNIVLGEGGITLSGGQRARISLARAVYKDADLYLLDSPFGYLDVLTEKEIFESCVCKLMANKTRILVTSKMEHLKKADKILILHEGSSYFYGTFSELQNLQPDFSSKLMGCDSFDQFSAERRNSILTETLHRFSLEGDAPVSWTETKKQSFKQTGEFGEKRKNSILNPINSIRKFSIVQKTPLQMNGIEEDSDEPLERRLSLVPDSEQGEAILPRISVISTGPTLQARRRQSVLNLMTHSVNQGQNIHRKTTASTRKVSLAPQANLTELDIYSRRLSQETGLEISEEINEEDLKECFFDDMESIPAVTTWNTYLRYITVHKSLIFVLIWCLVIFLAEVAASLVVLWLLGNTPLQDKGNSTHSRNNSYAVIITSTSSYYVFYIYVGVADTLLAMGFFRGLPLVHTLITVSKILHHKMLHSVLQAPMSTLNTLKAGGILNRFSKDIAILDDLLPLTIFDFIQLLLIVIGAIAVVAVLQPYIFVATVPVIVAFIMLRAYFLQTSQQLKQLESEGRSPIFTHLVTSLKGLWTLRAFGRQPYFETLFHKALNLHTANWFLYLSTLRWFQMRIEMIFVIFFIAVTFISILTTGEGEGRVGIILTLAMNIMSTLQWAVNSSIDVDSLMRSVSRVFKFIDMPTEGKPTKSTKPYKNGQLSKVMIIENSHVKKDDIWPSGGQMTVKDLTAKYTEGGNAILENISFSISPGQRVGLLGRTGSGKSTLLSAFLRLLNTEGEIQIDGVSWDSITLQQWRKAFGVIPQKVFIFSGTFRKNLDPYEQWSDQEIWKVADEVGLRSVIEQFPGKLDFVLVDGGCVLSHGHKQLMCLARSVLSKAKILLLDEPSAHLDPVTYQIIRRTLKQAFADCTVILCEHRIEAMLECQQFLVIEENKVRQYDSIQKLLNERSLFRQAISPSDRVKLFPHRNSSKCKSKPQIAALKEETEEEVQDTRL
Outline: as §1

N1138Y/G551D-CFTR = N1138Y/G551D-CFTR (Homo sapiens, UniProt P13569, G551D/N1138Y); type: cell-based
Outline: as §1

D924E-CFTR = D924E-CFTR (Homo sapiens, UniProt P13569, D924E); type: cell-based
Outline: as §1

S1141T/G551D-CFTR = S1141T/G551D-CFTR (Homo sapiens, UniProt P13569, G551D/S1141T); type: cell-based
Outline: as §1

F304Y-mCFTR = F304Y-mCFTR (Mus musculus, UniProt P26361, F304Y); type: cell-based
Outline: as §1

S1141R/G551D-CFTR = S1141R/G551D-CFTR (Homo sapiens, UniProt P13569, G551D/S1141R); type: cell-based
Outline: as §1

Y304A-CFTR = Y304A-CFTR (Homo sapiens, UniProt P13569, Y304A); type: cell-based
Outline: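 Relaxation assay: PKA-preactivated channels in 2 mM ATP at −30 mV exposed to test compound through a fast three-barrel perfusion system (dead time ∼30 ms). Current decay after sudden removal of 3 µM compound fitted with a single exponential to give relaxation time constant τ.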

T360A-CFTR = T360A-CFTR (Homo sapiens, UniProt P13569, T360A); type: cell-based
Outline: as §1

K190A-CFTR = K190A-CFTR (Homo sapiens, UniProt P13569, K190A); type: cell-based
Outline: as §1

S364A-CFTR = S364A-CFTR (Homo sapiens, UniProt P13569, S364A); type: cell-based
Outline: as §1

WT zCFTR (zWT) = WT zCFTR (zWT) (Danio rerio, UniProt Q1LX78); type: cell-based, zebrafish; conditions: EC50 for GLPG1837, dose–response
Outline: as §1

D924A-CFTR = D924A-CFTR (Homo sapiens, UniProt P13569, D924A); type: cell-based
Sequence of D924A-CFTR (P13569 whole entry D924A): as the sequence (P13569 whole entry S263A) above, with A263S, D924A counted along it
Outline: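 No macroscopic currents were obtained, so single-channel recordings were used: less plasmid, recorded within 2 d, 4–5 MΩ pipettes, patch held at −50 mV. Channels activated with PKA plus ATP, then PKA removed in 2 mM ATP. Activity at 3 and 20 µM test compound compared with basal activity in 2 mM ATP.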

N1138L/G551D-CFTR = N1138L/G551D-CFTR (Homo sapiens, UniProt P13569, G551D/N1138L); type: cell-based
Outline: as §1

S1149A-CFTR = S1149A-CFTR (Homo sapiens, UniProt P13569, S1149A); type: cell-based
Outline: as §1

Y304F-CFTR = Y304F-CFTR (Homo sapiens, UniProt P13569, Y304F); type: cell-based
Outline: as §1

[1] = CHO, read-out: Efficacy (% increase) of currents by GLPG1837

Sequence of WT-CFTR (P13569 whole entry): as the sequence (P13569 whole entry S263A) above, with A263S counted along it

CC1(C)Cc2c(sc(NC(=O)c3ccn[nH]3)c2C(N)=O)C(C)(C)O1 [GLPG1837, N-(3-carbamoyl-5,5,7,7-tetramethyl-5,7-dihydro-4H-thieno[2,3-c]pyran-2-yl)-lH-pyrazole-5-carboxamide]
EC50 (WT-CFTR): 260 ± 40 nM | Hill coefficient of the GLPG1837 effect (WT-CFTR): ≈ 1 | Emax (WT-CFTR; [1]): 115% | Saturating concentration of GLPG1837 (WT-CFTR; continuous presence of ATP): 3 µM | EC50 (S263A-CFTR): 270 ± 50 nM | Emax (S263A-CFTR; [1]): 148 ± 18% | ΔΔG (S263A-CFTR; GLPG1837, vs WT): -0.022 kcal/mol | EC50 (N1138Y/G551D-CFTR): 400 ± 100 nM | ΔΔG (N1138Y/G551D-CFTR; GLPG1837, vs G551D): 1.01 kcal/mol | EC50 (D924E-CFTR): 710 ± 70 nM | Emax (D924E-CFTR; [1]): 194 ± 8% | ΔΔG (D924E-CFTR; GLPG1837, vs WT): -0.595 kcal/mol | EC50 (S1141T/G551D-CFTR): 1740 ± 310 nM | ΔΔG (S1141T/G551D-CFTR; GLPG1837, vs G551D): 0.136 kcal/mol | EC50 (F304Y-mCFTR): 680 ± 180 nM | Potentiation of currents by GLPG1837 (F304Y-mCFTR): restores the potentiating effects; also recorded: Potentiation | EC50 (S1141R/G551D-CFTR): 510 ± 130 nM | ΔΔG (S1141R/G551D-CFTR; GLPG1837, vs G551D): 0.863 kcal/mol | EC50 (Y304A-CFTR): > 3000 nM | Emax (Y304A-CFTR; [1]): > 80% | ΔΔG (Y304A-CFTR; GLPG1837, vs WT): <-1.45 kcal/mol | Relaxation time constant upon removal of GLPG1837 (Y304A-CFTR; mean, n = 5): 3.6 ± 1.0 s and < 5 s | EC50 (T360A-CFTR): 120 ± 10 nM | Emax (T360A-CFTR; [1]): 120 ± 38% | ΔΔG (T360A-CFTR; GLPG1837, vs WT): 0.459 kcal/mol | EC50 (K190A-CFTR): 80 ± 10 nM | Emax (K190A-CFTR; [1]): 61 ± 12% | ΔΔG (K190A-CFTR; GLPG1837, vs WT): 0.698 kcal/mol | EC50 (S364A-CFTR): 180 ± 10 nM | Emax (S364A-CFTR; [1]): 126 ± 5% | EC50 (WT zCFTR (zWT)): 3900 ± 1700 nM | Decrease of apparent affinity for GLPG1837 vs WT-CFTR (D924A-CFTR): ≥ 10 fold | EC50 (D924A-CFTR): > 3000 nM | Potentiating effect of GLPG1837 (D924A-CFTR; 3 µM GLPG1837, microscopic recording): barely discerned any potentiating effects | ΔΔG (D924A-CFTR; GLPG1837, −RTln(EC50 mutant/EC50 WT)): <-1.45 kcal/mol | EC50 (N1138L/G551D-CFTR): 80 ± 20 nM | Emax (N1138L/G551D-CFTR; [1]): 253 ± 32% | ΔΔG (N1138L/G551D-CFTR; GLPG1837, vs G551D): 1.96 kcal/mol | EC50 (S1149A-CFTR): 160 ± 30 nM | Emax (S1149A-CFTR; [1]): 139 ± 36% | ΔΔG (S1149A-CFTR; GLPG1837, vs WT): 0.287 kcal/mol | EC50 (Y304F-CFTR): 2280 ± 340 nM | Emax (Y304F-CFTR; [1]): 82 ± 12%
